Laboratory results: ChEMBL document CHEMBL1127347, “Synthesis and biological activity of bile acid-derived HMG-CoA reductase inhibitors. The role of 21-methyl in recognition of HMG-CoA reductase and the ileal bile acid transport system” (J Med Chem, 1994)

Legend:
Oryctolagus cuniculus [1] = species: Oryctolagus cuniculus; experiment: (§1) Tested for inhibition of Na+ -dependent [3H]taurocholate uptake into rabbit ileal brush border membrane vesicles; type: functional
Method in brief: (§2)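 Ileal brush border vesicles from male New Zealand white rabbits (4-5 kg), prepared by Mg2+ precipitation and kept in liquid nitrogen. Vesicles (50 μg protein) in 10 mM Tris-Hepes pH 7.4/300 mM mannitol were added to medium at 30 °C containing 50 μM [3H]taurocholate with 100 mM NaCl or 100 mM KCl. Uptake stopped at 60 s with ice-cold stop solution, then filtration and scintillation. Na+-dependent uptake taken as NaCl minus KCl uptake; mean ± SD, 3-10 independent experiments with different membrane preparations.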

Oryctolagus cuniculus [2] = species: Oryctolagus cuniculus; experiment: as §1; type: functional; method in brief: as §2; remark: listed apart in the source
HepG2 = experiment: Tested for inhibition of cholesterol biosynthesis in HEP G2 cells; type: functional, cell-based; conditions: Homo sapiens
Method in brief: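 HEP G2 cells seeded at 5×10^4 cells/cm², grown 24 h in RPMI 1640/10% FCS, then 24 h in 10% lipoprotein-deficient serum. Cholesterol isolated by TLC and counted, corrected for recovery of [3H]cholesterol.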

[3] = target: T1, 3-hydroxy-3-methylglutaryl-coenzyme A reductase (Rattus norvegicus, UniProt P51639); experiment: Tested for inhibition of rat liver microsomal HMG-CoA reductase
T1 sequence (P51639 whole entry): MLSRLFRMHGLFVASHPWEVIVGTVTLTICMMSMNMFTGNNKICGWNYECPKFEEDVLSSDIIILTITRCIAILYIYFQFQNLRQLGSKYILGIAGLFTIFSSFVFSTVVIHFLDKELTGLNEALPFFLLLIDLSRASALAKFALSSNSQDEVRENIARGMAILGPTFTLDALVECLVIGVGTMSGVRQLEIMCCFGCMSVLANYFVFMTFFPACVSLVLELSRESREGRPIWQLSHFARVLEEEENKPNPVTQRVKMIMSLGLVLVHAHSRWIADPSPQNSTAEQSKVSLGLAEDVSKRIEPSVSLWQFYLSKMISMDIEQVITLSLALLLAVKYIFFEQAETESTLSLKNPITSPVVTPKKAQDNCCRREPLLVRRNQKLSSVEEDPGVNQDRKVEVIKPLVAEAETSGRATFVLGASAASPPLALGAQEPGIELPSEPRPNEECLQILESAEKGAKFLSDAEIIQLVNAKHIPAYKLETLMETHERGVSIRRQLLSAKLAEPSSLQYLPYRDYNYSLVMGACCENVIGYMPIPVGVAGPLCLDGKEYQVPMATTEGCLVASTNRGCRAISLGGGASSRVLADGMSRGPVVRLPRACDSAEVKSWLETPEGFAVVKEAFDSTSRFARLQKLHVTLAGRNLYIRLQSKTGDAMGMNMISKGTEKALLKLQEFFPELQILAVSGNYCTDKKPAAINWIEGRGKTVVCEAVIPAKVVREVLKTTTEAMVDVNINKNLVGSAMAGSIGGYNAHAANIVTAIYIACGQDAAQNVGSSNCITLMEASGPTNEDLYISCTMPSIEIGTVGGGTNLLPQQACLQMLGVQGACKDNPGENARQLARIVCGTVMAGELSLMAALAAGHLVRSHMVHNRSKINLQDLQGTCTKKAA
Method in brief: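 Microsomes came from livers of male Wistar rats (200-220 g) fed 2% cholestyramine for 10 days. Assay at pH 7.4 with 40 μg microsomal protein, NADP, glucose-6-phosphate and G6P dehydrogenase. Mevalonolactone separated on anion-exchange column and counted. Six concentrations in triplicate; IC50 read graphically, mean ± SD of three independent experiments.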

SMILES	IC25 (Oryctolagus cuniculus [1]) [µM]	IC75 (Oryctolagus cuniculus [1]) [µM]	IC50 (Oryctolagus cuniculus [2]) [µM]	IC50 (HepG2) [µM]	IC50 [3] [µM]
CC[C@H](C)C(=O)O[C@H]1C[C@@H](C)C=C2C=C[C@H](C)[C@H](CC[C@@H]3C[C@@H](O)CC(=O)O3)[C@H]21 [LOVASTATIN]	230	> 250	> 250	0.029	0.007
C[C@H](CCC(=O)O)[C@H]1CC[C@H]2[C@@H]3[C@H](O)C[C@@H]4C[C@H](O)CC[C@]4(C)[C@H]3C[C@H](O)[C@]12C [CHOLIC ACID]	40	152	83		
CC[C@H](C)C(=O)O[C@H]1C[C@H]2[C@@H](CC[C@@H]3C[C@H](O)CC[C@@]32C)[C@@H]2CCC(CC[C@H]3C[C@@H](O)CC(=O)O3)[C@@]12C (stereo partly specified)	87	> 250	186	8.2	1
CC[C@H](C)C(=O)O[C@H]1C[C@H]2[C@@H](CC[C@@H]3C[C@H](O)CC[C@@]32C)[C@@H]2CCC(CC[C@@H]3C[C@@H](O)CC(=O)O3)[C@@]12C (stereo partly specified)	87	> 250	170	1.8	0.2
C[C@H](CCC(=O)NCCS(=O)(=O)O)[C@H]1CC[C@H]2[C@@H]3[C@H](O)C[C@@H]4C[C@H](O)CC[C@]4(C)[C@H]3CC[C@]12C [TAUROCHENODEOXYCHOLATE]	13	61	28		
CC[C@H](C)C(=O)O[C@H]1C[C@H]2[C@@H](CC[C@@H]3C[C@H](O)CC[C@@]32C)[C@@H]2CCC([C@H](C)C[C@@H]3C[C@@H](O)CC(=O)O3)[C@@]12C (stereo partly specified)	37	148	85	16.1	0.65
CC[C@H](C)C(=O)O[C@H]1C[C@H]2[C@@H](CC[C@@H]3C[C@H](O)CC[C@@]32C)[C@@H]2CCC([C@H](C)C[C@H]3C[C@@H](O)CC(=O)O3)[C@@]12C (stereo partly specified)	47	166	92	54.8	7
